The test system of series [1] is DU-145 prostate cancer cells. Description: Trypan blue exclusion cell viability assay. The format is cell-based, human. The note with it: for EC100: read-out: EC100 values in DU-145 cells, trypan blue exclusion, 72 h, mean ± SEM. The essentials: (§1)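 Seeding 24 h ahead was DU-145 at 6,000 cells/well in DMEM and PC-3 at 6,500 cells/well in RPMI-1640, both with 10% FBS and 1% penicillin/streptomycin. Compounds were added from DMSO stocks (0.2% final DMSO) for 72 h, in quadruplicate. Cells were trypsinized, washed in calcium-free PBS, resuspended in PBS and counted by automated trypan blue exclusion. EC50 came from ≥6 concentrations bracketing a preliminary estimate; 3 independent experiments.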

The subject of series [2] is PC-3 prostate cancer cells. In words: Trypan blue exclusion cell viability assay. In kind it is cell-based, human. The following applies: for EC100: read-out: EC100 values in PC-3 cells, trypan blue exclusion, 72 h, mean ± SEM. In a few lines:
as §1

A short description of series [3]: Trypan blue exclusion cell viability assay on normal cells, 72 h. The format is cell-based, human. The note with it: human, HIFF (human infant foreskin fibroblasts). The essentials:
(§2)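 HIFF fibroblasts (infant foreskin, donor-consented) were kept in DMEM with 10% FBS and 1% penicillin/streptomycin at 37°C and 5% CO2, seeded at 6,000 cells/well 24 h ahead. Cells were treated for 72 h at 50 μM or at single lower concentrations (0.2% final DMSO), in quadruplicate. Cells were trypsinized, washed in calcium-free PBS, resuspended in PBS, and viability was scored by automated trypan blue exclusion.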

In series [4] the test system is DU-145 prostate cancer cells. Description: Alamar Blue cell viability assay. The format is cell-based. The note with it: Homo sapiens, DU-145, read-out: EC50 value in Alamar Blue. The essentials: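 DU-145 cells were grown in DMEM with 10% FBS and 1% penicillin/streptomycin at 37°C and 5% CO2, then seeded at 6,000 cells/well 24 h before treatment. Compounds were added from DMSO stocks to 0.2% final DMSO for 72 h, in quadruplicate. After PBS wash, wells got Alamar Blue for 6 h; fluorescence ex 530/em 590 nm. EC50 fitted from ≥6 concentrations.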
(In general: Alamar Blue is a resazurin reagent that responds to reducing activity.)

Series [5] concerns DU-145 prostate cancer cells. In words: Crystal violet cell viability assay. In kind it is cell-based, human. The note with it: crystal violet staining, even at non-cytotoxic concentrations. In a few lines:
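DU-145 cells were seeded at 6,000 cells/well in DMEM/10% FBS 24 h ahead and exposed to compound for 72 h (0.2% final DMSO), in quadruplicate. Cells were fixed in 4% formaldehyde at 4°C for 30 min, washed with MeOH:AcOH 3:1, then 80% MeOH, and stained with 0.1% crystal violet for 1 h at room temperature. Stain was dissolved in 10% AcOH; A570 read against untreated control.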

The subject of series [6] is HIFF (human infant foreskin fibroblasts) normal cells. In words: Trypan blue exclusion cell viability assay on normal cells, 72 h. The note with it: 50 μM flavonol, mean ± SEM. The format is cell-based. In a few lines:
as §2

In series [7] the test system is B12 cells. The following applies: 3 h incubation, ref 70 (Liu et al); cited from earlier work.
The mark [8] stands for this setting: Homo sapiens, DU-145, 72 h, read-out: EC50 values in DU-145 cells, trypan blue exclusion, 72 h, mean ± SEM.
Where [9] appears, read: Homo sapiens, DU-145, read-out: EC100 - EC50 values in DU-145 cells, difference between EC100 and EC50, mean ± SEM.
Setting [10] is: Homo sapiens, PC-3, 72 h, read-out: EC50 values in PC-3 cells, trypan blue exclusion, 72 h, mean ± SEM.
Setting [11] is: read-out: EC100 - EC50 values in PC-3 cells, difference between EC100 and EC50, mean ± SEM.
Where [12] appears, read: Homo sapiens, PC-3, read-out: EC100 - EC50 values in PC-3 cells, difference between EC100 and EC50, mean ± SEM.
Setting [13] is: read-out: EC100 - EC50 values in DU-145 cells, difference between EC100 and EC50, mean ± SEM.
Where [14] appears, read: read-out: EC50 values in DU-145 cells, trypan blue exclusion, 72 h, mean ± SEM.

Like-named read-outs stand apart in the source and are kept apart here.

Regarding `O=C(c1ccccc1)c1cccc(-c2oc3cc(O)cc(O)c3c(=O)c2O)c1` [5a, 2-(3-Benzoylphenyl)-3,5,7-trihydroxy-4H-chromen-4-one], the concentration giving a half-maximal response (EC50) (commonly the concentration giving half of the maximal effect) was found to be 14.8 ± 0.71 µM in series [1] (setting [8]), 5.62 ± 5.5 µM in series [1] (setting [9]), 9.31 ± 0.58 µM in series [2] (setting [10]) and 8.55 ± 2.06 µM in series [2] (setting [11]). The viability – broadly, a per cent measure of how many cells are alive, often set against a control – at 72 h, 50 μM in series [3] is 34.8 ± 0.2%.
In the case of `O=C(c1ccccc1)c1ccc(-c2oc3cc(O)cc(O)c3c(=O)c2O)cc1` [5b, 2-(4-Benzoylphenyl)-3,5,7-trihydroxy-4H-chromen-4-one], the EC50 in series [1] (setting [8]) came out at 16.6 ± 0.7 µM; in series [1] (setting [9]) it was 24.4 ± 1.1 µM; in series [2] (setting [10]), 9.97 ± 0.36 µM; in series [2] (setting [12]), 12.3 ± 0.99 µM. In addition, the EC100 in series [1] (Homo sapiens, DU-145, 72 h) came out at 41 ± 2.18 µM; in series [2] (Homo sapiens, PC-3, 72 h) it was 22.3 ± 0.91 µM. In addition, the viability at 72 h, 50 μM in series [3] came out at 32.3 ± 2.92%.
For the compound `O=c1c(O)c(-c2cccc(I)c2)oc2cc(O)cc(O)c12` [5c, 3,5,7-Trihydroxy-2-(3-iodophenyl)-4H-chromen-4-one], the concentration giving a half-maximal response (EC50) in series [1] (setting [8]) is 14.5 ± 1.02 µM; in series [1] (setting [9]) it was 10.1 ± 0.84 µM; in series [2] (setting [10]), 10.5 ± 0.72 µM; in series [2] (setting [11]), 9 ± 1.06 µM. The viability at 72 h, 50 μM in series [3] came out at 46.8 ± 2.48%.
On the same counts, the results for `O=c1c(O)c(-c2ccc(I)cc2)oc2cc(O)cc(O)c12` [5d, 3,5,7-Trihydroxy-2-(4-iodophenyl)-4H-chromen-4-one] are 7.51 ± 0.27 µM, 2.33 ± 2.05 µM, 4.13 ± 0.16 µM, 6.21 ± 0.59 µM and 34.8 ± 0.99%.
Take `Cc1ccc(-c2oc3cc(O)cc(O)c3c(=O)c2O)cc1` [5e, 3,5,7-Trihydroxy-2-(p-tolyl)-4H-chromen-4-one]: the EC50 in series [1] (setting [8]) was 14.3 ± 0.53 µM; in series [1] (setting [13]) it was 9.45 ± 1.89 µM; in series [2] (setting [10]) it was 9.89 ± 1.24 µM; in series [2] (setting [12]), 10.5 ± 3.29 µM. The compound further had a viability at 72 h, 50 μM in series [3] of 37.5 ± 2.27%.
Take `O=c1c(O)c(-c2ccccc2)oc2cc(O)cc(O)c12` [5f, Galangin, reference compound]: the EC50 in series [1] (setting [8]) was 25.9 ± 0.59 µM; in series [1] (setting [13]), 20.5 ± 0.46 µM; in series [2] (setting [10]), 17.1 ± 1.29 µM; in series [2] (setting [12]), 26.8 ± 5.31 µM. In addition, the EC100 in series [1] (Homo sapiens, DU-145, 72 h) came to 46.4 ± 3.92 µM; in series [2] (Homo sapiens, PC-3, 72 h), 43.9 ± 4.14 µM. Moreover, the viability at 72 h, 50 μM in series [3] came out at 48 ± 1.38%.
Consider `O=c1c(O)c(-c2cccc(-c3ccccc3)c2)oc2cc(O)cc(O)c12` [8c, 2-[(1,1′-Biphenyl)-3-yl]-3,5,7-trihydroxy-4H-chromen-4-one], for which the 50% effective concentration (EC50) in series [1] (setting [8]) is 6.33 ± 0.58 µM; in series [1] (setting [9]), 11.7 ± 1.11 µM; in series [2] (setting [10]), 6.35 ± 0.26 µM; in series [2] (setting [11]), 4.98 ± 1.54 µM. The same compound returned a viability at 72 h, 50 μM in series [3] of 34.6 ± 2.74%.
Taken in the same sequence, the figures for `O=c1c(O)c(-c2ccc(-c3ccccc3)cc2)oc2cc(O)cc(O)c12` [8d, 2-[(1,1′-Biphenyl)-4-yl]-3,5,7-trihydroxy-4H-chromen-4-one] were 5.57 ± 0.6 µM, 6.86 ± 0.18 µM, 5.4 ± 0.63 µM, 3.35 ± 0.93 µM and 34.4 ± 3.67%.
Take `COc1ccc(-c2oc3cc(O)cc(O)c3c(=O)c2O)cc1` [Kaempferide, reference compound]: the EC50 was 19.8 µM in series [1] (setting [8]); 19.8 ± 0.5 µM in series [1] (setting [14]); 19.4 ± 2.02 µM in series [1] (setting [13]); 14.9 ± 0.78 µM in series [2] (setting [10]); 19.3 ± 2.1 µM in series [2] (setting [12]); 30.1 µM in series [4]. Also, the EC100 amounted to 39.2 ± 0.87 µM in series [1] (Homo sapiens, DU-145, 72 h) and 34.2 ± 1.66 µM in series [2] (Homo sapiens, PC-3, 72 h). This compound displayed a viability at 72 h, 50 μM in series [3] of 52.2 ± 1.17%. Moreover, the “maximum achievable cell viability compared to the control” value in series [5] was less than 50%.
As for `O=c1c(O)c(-c2ccc(O)cc2)oc2cc(O)cc(O)c12` [Kaempferol, reference compound], the concentration for a half-maximal effect (EC50) in series [1] (setting [8]) is 38.4 ± 1.94 µM; in series [1] (setting [13]) it was 36 ± 2.02 µM; in series [2] (setting [10]), 33.3 ± 2.96 µM; in series [2] (setting [12]) it was 24.3 ± 4.63 µM. Also, the EC100 in series [1] (Homo sapiens, DU-145, 72 h) was 74.4 ± 0.83 µM; in series [2] (Homo sapiens, PC-3, 72 h) it was 57.6 ± 6.4 µM. In series [3], the viability at 72 h, 50 μM is 73.8 ± 1.38%.
For `O=c1c(O)c(-c2ccc(O)c(O)c2)oc2cc(O)cc(O)c12` [Quercetin, reference compound], the EC50 in series [1] (setting [8]) was determined as 39.1 µM; in series [1] (setting [14]), 39.1 ± 2.87 µM; in series [1] (setting [13]) it was 46.3 ± 8.55 µM; in series [2] (setting [10]), 32.9 µM; in series [2] (read-out: EC50 values in PC-3 cells, trypan blue exclusion, 72 h, mean ± SEM), 32.9 ± 4.1 µM; in series [2] (setting [11]), 44.3 ± 4.29 µM. Moreover, the EC50 in series [4] is 55.1 µM. The EC100 is 85.4 ± 6.11 µM in series [1] (Homo sapiens, DU-145, 72 h) and 77.1 ± 3.4 µM in series [2] (Homo sapiens, PC-3, 72 h). In series [3], this compound had a viability at 72 h, 50 μM of 84.5 ± 2.21%. Also, the “% Viability of HIFF (50 μM)” value in series [6] is “least inhibitory”.
Turning to `O=c1c(-c2ccc(O)cc2)coc2cc(O)cc(O)c12` [genistein], the “MTT reduced more than the control” value in series [7] is reported as 60%.

The record behind these values is publication PMC4091967 (International Journal of Oncology, 2014).
